Data from ChEMBL document CHEMBL4422629, “Discovery of an Orally Bioavailable and Central Nervous System (CNS) Penetrant mGlu7 Negative Allosteric Modulator (NAM) in Vivo Tool Compound: N-(2-(1 H-1,2,4-triazol-1-yl)-5-(trifluoromethoxy)phenyl)-4-(cyclopropylmethoxy)-3-methoxybenzamide (VU6012962)” (J Med Chem, 2019).
The source made the active and inactive calls. The calls are words filed in the database; no cut-off is given here.

Legend:
[1] = target: Metabotropic glutamate receptor 7 (Rattus norvegicus, UniProt P35400); experiment: Negative allosteric modulation of rat mGlu7 receptor expressed in HEK cells harboring Ga15 assessed as reduction in L-AP4-induced calcium flux preincubated for 142 secs followed by agonist addition and measured after 120 secs by Fluo-4-AM-dye based fluorescence assay; type: functional, cell-based
[2] = Fraction unbound in Sprague-Dawley rat plasma at 0.2 to 0.25 mg/kg, iv via cassette dosing measured up to 24 hrs post dose by LC/MS/MS analysis; type: ADME, organism-based; conditions: Sprague-Dawley, plasma
[3] = Unbound fraction in Sprague-Dawley rat brain at 0.2 to 0.25 mg/kg, iv via cassette dosing measured up to 24 hrs post dose by LC/MS/MS analysis; type: ADME, organism-based
Mus musculus = experiment: Anxiolytic-like activity in C57Bl/6J mouse assessed as increase in total time spent in the light side of the chamber at 15 mg/kg, ip measured during 10-min testing period; type: functional, organism-based
Procedure, shortened: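 Mouse light/dark box anxiety model; single ip dose with a 1 h treatment time before testing. Read-out is total time spent in the light side of the chamber versus vehicle-treated controls. Groups compared by one-way ANOVA with Dunnett's post hoc test; all data points screened with Grubb's outlier test.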

Sequence of Metabotropic glutamate receptor 7 (P35400 whole entry): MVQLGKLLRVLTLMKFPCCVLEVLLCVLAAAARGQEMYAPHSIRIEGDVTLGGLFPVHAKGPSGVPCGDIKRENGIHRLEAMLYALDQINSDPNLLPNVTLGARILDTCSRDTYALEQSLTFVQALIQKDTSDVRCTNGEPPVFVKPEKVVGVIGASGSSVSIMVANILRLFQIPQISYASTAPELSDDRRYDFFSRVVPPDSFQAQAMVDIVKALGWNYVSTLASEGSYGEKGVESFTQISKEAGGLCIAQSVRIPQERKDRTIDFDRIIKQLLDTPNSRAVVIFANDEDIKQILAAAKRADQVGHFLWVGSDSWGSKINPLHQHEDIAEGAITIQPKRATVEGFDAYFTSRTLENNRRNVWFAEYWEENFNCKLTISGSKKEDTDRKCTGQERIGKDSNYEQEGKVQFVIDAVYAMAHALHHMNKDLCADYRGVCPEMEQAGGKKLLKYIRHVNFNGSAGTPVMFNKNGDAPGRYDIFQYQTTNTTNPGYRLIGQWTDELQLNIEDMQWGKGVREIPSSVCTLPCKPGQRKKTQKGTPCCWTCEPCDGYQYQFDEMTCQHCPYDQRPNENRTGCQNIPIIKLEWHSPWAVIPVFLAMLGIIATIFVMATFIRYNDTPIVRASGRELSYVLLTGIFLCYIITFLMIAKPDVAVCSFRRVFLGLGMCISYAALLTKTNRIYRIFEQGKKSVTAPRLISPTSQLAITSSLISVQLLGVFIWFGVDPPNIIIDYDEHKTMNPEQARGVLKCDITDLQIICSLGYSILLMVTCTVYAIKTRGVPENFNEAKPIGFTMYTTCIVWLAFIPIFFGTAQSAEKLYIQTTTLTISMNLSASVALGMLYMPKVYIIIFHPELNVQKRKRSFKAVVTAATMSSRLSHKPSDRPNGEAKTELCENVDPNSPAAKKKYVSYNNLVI

Structure (SMILES)	IC50 [1]	fraction unbound at 24 h [2]	fraction unbound at 24 h [3]	Activity (Mus musculus)
COc1cc(C(=O)Nc2cc(OC(F)(F)F)ccc2-n2cncn2)ccc1OCC(C)C	1200 nM	–	–	–
COc1cc(F)c(OCCNc2cc(OC(F)(F)F)ccc2-n2cncn2)cc1OC	1200 nM	0.01 to 0.03	< 0.003	–
COc1cc(F)c(CCCNc2cc(Cl)ccc2-n2cncn2)cc1OC	> 10000 nM	–	–	–
COc1ccc(CCCNc2cc(OC(F)(F)F)ccc2-n2cncn2)cc1OC	1600 nM	0.01 to 0.03	< 0.003	–
COc1cc(C(=O)Nc2cc(OC(F)(F)F)ccc2-n2cncn2)ccc1OCC1CCCC1	2800 nM	–	–	–
CNCCC(Oc1ccc(C(F)(F)F)cc1)c1ccccc1 (centres undefined)	–	–	–	Active
COc1cc(F)c(CCCNc2cc(OC(F)(F)F)ccc2-n2cncn2)cc1OC	1300 nM	0.01 to 0.03	< 0.003	–
COc1cc(C(=O)Nc2cc(OC(F)(F)F)ccc2-n2cncn2)ccc1OCC1CCC1	1400 nM	–	–	–
